Sampled rows, rich in hits. Any-hit rate of the full collection: about 4.3%.
STAT1 act = STAT1 signaling activators, primary screen, cell-based, HTS, luciferase reporter; 200,000 tested, 2.6% active; AID 932, 2007; activation (% of control), % at 5.5 µM; NIH 3T3 STAT1-luciferase reporter, IFN-gamma, luminescence; 100% = IFN-gamma alone, no compound;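 active means activation above the screen-wide mean activation plus 3 SD, cut at about 130% in these data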;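 further: raw ratio to IFN-gamma control signal so 100% means no change and 0% no light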
APP 5'UTR act = activators of APP 5'UTR luciferase reporter, primary screen, SH-SY5Y cells; SH-SY5Y APP 5'UTR luciferase reporter, luminescence; zero percent = DMSO vehicle wells; 190,000 tested, 1% active; activation, % at 2 µM;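 active means activation above a set limit, based on mean plus 3 SD of controls, cut at about 140% in these data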
NF-kB expr up = activators of NF-kB expression in neurons, primary screen, cell-based, HTS | human neuronal cells, NF-kB reporter expression; active compounds read high | fold change at 12.5 µM | 190,000 tested, 1.6% active | AID 1239, 2008; in the data active means fold change above about 3.3
FLuc act counter = FLuc activators, initial screening, artefact control for FLuc-dependent activation tests, biochemical, ATPlite luminescence | 200,000 tested, under 10 active | activation factor at 10 µM | Luciferin 4-monooxygenase (Photinus pyralis), P08659 | ATPlite luciferase biochemical, 10 min; 0 = ATP-free wells, 1 = DMSO control;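 active means luciferase activation factor, scaled between plate controls, of at least 2 with compound at 10 µM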
Target sequence (P08659 whole entry, looked up): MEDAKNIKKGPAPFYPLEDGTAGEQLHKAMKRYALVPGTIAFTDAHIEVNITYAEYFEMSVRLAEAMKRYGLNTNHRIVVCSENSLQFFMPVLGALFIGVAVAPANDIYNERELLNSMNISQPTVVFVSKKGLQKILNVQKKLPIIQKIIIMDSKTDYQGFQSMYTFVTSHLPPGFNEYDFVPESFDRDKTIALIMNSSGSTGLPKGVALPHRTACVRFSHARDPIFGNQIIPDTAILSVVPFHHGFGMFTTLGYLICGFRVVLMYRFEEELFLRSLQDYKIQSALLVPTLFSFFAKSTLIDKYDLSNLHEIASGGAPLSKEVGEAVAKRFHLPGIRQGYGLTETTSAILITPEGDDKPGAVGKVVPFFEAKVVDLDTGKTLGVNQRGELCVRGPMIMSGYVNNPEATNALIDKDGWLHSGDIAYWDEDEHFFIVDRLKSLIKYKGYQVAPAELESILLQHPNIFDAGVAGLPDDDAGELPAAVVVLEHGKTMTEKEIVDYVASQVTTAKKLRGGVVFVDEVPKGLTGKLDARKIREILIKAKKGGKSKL
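Assay system: Luciferase/luciferin detection reagent, cell-free biochemical luciferase assay / Also added: ATP substrate / Schedule: 10 min at ambient temperature / Measured by: luminescence measurement of luciferase light output / Benchmarks: low control with PBS replacing ATP, high control enzyme plus ATP without compound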
FLuc inhib CS = firefly luciferase enzyme inhibitors, primary screen, artefact control for luciferase-based inhibitor screens, biochemical, luminescence, ATPLite. AID 1006, 2008. 10 min. 200,000 tested, 1.5% active. Luciferin 4-monooxygenase (Photinus pyralis), P08659. inhibition, % at 10 µM;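 active means inhibition above about 50% when tested at 10 µM, limit read from the data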
* = called active by the depositor; / = no result given.

SMILES	STAT1 act	APP 5'UTR act	NF-kB expr up	FLuc act counter	FLuc inhib CS
CCN(CC)C(=O)Cn1c(=O)n(CCCC(=O)NCc2ccccc2)c(=O)c2sccc21	97.6	0.2	1.18	1	-2.1
Cc1ccc(-n2ncc3ccccc3c2=O)cc1Cl	148.0*	97.0	4.88*	0.7	32.0
CC1=C/C(=N\OS(=O)(=O)c2ccccc2)C(C(C)C)=CC1=O	99.3	-95.7	5.89*	1	-1.6
CCCCNc1oc(-c2ccc(OC)cc2)nc1S(=O)(=O)c1ccccc1	106.9	6.1	1.03	1	-2.5
CC(=O)c1c(C)[nH]c(C(=O)OCC(=O)NCCc2ccc(F)cc2)c1C	92.9	12.9	0.97	1	-4.9
CC(=O)Nc1ccc(SCC(=O)c2cc(C)n(Cc3cccs3)c2C)cc1	56.9	112.1	0.32	1	1.2
COc1cccc(-c2nc(-c3ccccn3)no2)c1OC	136.2*	87.8	1.69	0.7	25.4
Cc1ccc2nc3ccc(N4CCCC4)nn3c(=O)c2c1	133.5*	100.2	1.69	0.7	28.1
N#C/C(=C\c1ccc(N2CCOCC2)o1)C(=O)NCCc1ccccc1	104.4	29.5	0.96	1	0.6
CCc1c(C)sc(NC(=S)N2CC(C)OC(C)C2)c1C(=O)OC (stereo unspecified)	105.0	11.5	1.08	1	-1.8
CC1CC(CC(=O)NC(=S)Nc2ccccc2Cl)C(=O)O1 (stereo unspecified)	102.5	8.4	0.92	1.1	-6.0
O=C(COc1ccccc1Cl)c1ccc[nH]1	120.3	13.3	1.41	1	1.8
Nc1nnc(SCc2coc(-c3ccc(Cl)cc3)n2)s1	142.7*	46.3	1.91	1	0.8
CC(C)Cc1nnc(NC(=O)CSc2nc(-c3ccccc3)cc(=O)[nH]2)s1	102.6	16.3	1.28	1	1.3
COc1ccccc1N1C(=O)c2cccc3c(C(=O)O)ccc(c23)C1=O	89.8	-4.6	1.24	1	-3.4
O=C(COc1ccccc1[N+](=O)[O-])N/N=C/c1cccc(OC(=O)c2ccc3c(c2)OCO3)c1	141.4*	48.1	2.52	1	-2.1
CC(=O)c1c(C)[nH]c(C(=O)Nc2ccc(C)c(C)c2)c1C	138.3*	/	3.77*	0.9	5.3
CNC(=O)c1ccsc1NC(=O)c1sc2ccccc2c1Cl	124.1	47.2	1.13	0.7	26.1
N/C(=N\OC(=O)/C=C/c1ccccc1)c1ccccn1	110.1	160.5*	1.14	0.2	82.2*
CSc1ccc(/C=N/NC(=O)c2cccc(O)c2)cc1	96.5	158.8*	4.45*	0.1	91.1*
Clc1ccccc1-c1nc(N/N=C/c2cccnc2)c2ccccc2n1	92.4	0.4	0.44	1	0.9
CNc1ncc(C(=O)c2ccc(Cl)cc2)s1	114.5	96.5	4.04*	0.6	37.4
Cc1ccc(NC(=O)c2sc3ccccc3c2Cl)nc1	127.9	191.8*	3.2	0.2	79.5*
CCn1nc(C)cc1C(=O)N1CCc2c([nH]c3ccccc23)C1c1cc(F)ccc1F (stereo unspecified)	137.0*	40.9	2.13	1	-1.8
Cc1c(C(=O)NN2CCCCC2)nn(-c2ccc(Cl)cc2Cl)c1-c1ccc(I)cc1	/	/	/	1	0.9
SMILES	STAT1 act	APP 5'UTR act	NF-kB expr up	FLuc act counter	FLuc inhib CS
CC(C)C(=O)Nc1cccc(C(=O)OCC(=O)c2ccc(Cl)cc2Cl)c1	98.5	4.7	1.33	0.5	53.7*
C/C(=N\NC(=O)COc1ccc(C(C)(C)C)cc1)c1cc2ccccc2o1	106.8	92.8	1.71	0.1	93.9*
CCCC(=O)Nc1nc2ccc(OC)cc2s1	144.5*	61.4	3.08	0.8	17.0
O=C(CCc1nnc(-c2ccc3c(c2)OCO3)o1)NC(c1ccccn1)C(F)(F)F (stereo unspecified)	104.6	14.1	/	1	-1.4
Clc1c(CSc2nc3ccccc3o2)nc2ccccn12	137.0*	171.9*	5.51*	0.8	22.3
CC1(C)C/C(=N\NC(=S)Nc2ccccc2F)c2cc(O)ccc2O1	86.4	-4.1	0.99	1	-2.6
CCOc1cc(/C=N/NC(=O)C(C)Sc2ccccc2)ccc1O (stereo unspecified)	101.0	-0.7	0.92	1.1	-7.7
O=C(Nc1ccccc1C(=O)NC(Cc1ccccc1)C(=O)NC1CCCCCC1)c1ccccc1 (stereo unspecified)	97.8	8.3	0.95	1.1	-12.6
O=C(N/N=C/c1cccc(C(F)(F)F)c1)c1ccc(O)cc1	103.0	-4.6	1.4	0.8	16.5
COc1ccc(CCNC(=O)CSc2nnc(-c3ccccc3)c3ccccc23)cc1OC	84.7	-15.7	0.85	1	-3.6
CCOCC(=O)Nc1cc(C)on1	117.0	6.1	0.82	1.1	-7.6
O=C(NNc1c(F)c(F)cc(F)c1F)c1cc2ccccc2oc1=O	122.2	80.8	2.49	1	0.3
Cc1nc2ccc(NC(=O)c3cccnc3)cc2s1	108.7	13.1	1.09	1	4.5
N/C(=N\OC(=O)Cc1cccc2ccccc12)c1ccccn1	123.0	109.4	6.14*	0.9	5.1
COc1ccc(O)c(C(=O)CC(=O)c2ccccc2)c1	131.5*	133.5	3.43*	0.8	19.6
O=C(CN1C(=O)S/C(=C\C=C\c2ccccc2)C1=O)Nc1cccc(O)c1	130.1*	15.9	3.41*	0.9	5.7
C=CCNc1nc(N2CCCCC2)c(C#N)c2c1CN(Cc1ccccc1)CC2	105.6	3.0	4.73*	1	-2.4
O=C1C=C(Nc2ccccc2)C(=O)c2ccccc21	132.4*	140.4*	8.16*	0.6	43.7
CCS/C(N)=N/N=C/c1cc(C)ccc1O	132.5*	160.0*	13.2*	0.1	89.6*
C/C(=N\NC(=O)COc1ccc(C)cc1C(C)C)c1ccc(-n2ccnc2)cc1	103.1	12.6	0.88	0.6	42.7
O=Cc1c(-c2ccc(F)cc2)nc2ccccn12	101.4	8.8	0.93	1	3.0
O=C(c1cccc(OCc2ccccc2)c1)N1CCOCC1	105.4	-15.0	1.28	1	-0.1
O=C(NCCc1ccccc1)c1ccccc1NC(=O)C1CCCO1 (stereo unspecified)	133.6*	157.6*	3.44*	1	1.1
COc1ccc2nc(NC(=O)c3cc(C)oc3C)sc2c1	139.2*	144.9*	2.46	0.5	49.2
COc1ccc(/C=C2\SC(=O)N(CCNC(=O)Cn3cnnn3)C2=O)cc1	137.5*	118.5	3.71*	0.8	21.6
CC(C)(C)CC(=O)O/N=C(\N)c1ccccn1	126.4	88.8	3.07	0.5	51.1*
Cc1ccc(NC(=S)Nc2ccc3cn[nH]c3c2)c(C)c1	101.6	34.3	1.08	1	-2.6
CC(=O)Nc1ccc(NC(=O)COC(=O)c2cnccn2)cc1	99.4	-13.8	1.3	1.1	-6.2
